Assay results taken from ChEMBL document CHEMBL1150591, “Structure and absolute stereochemistry of hectochlorin, a potent stimulator of actin assembly” (J Nat Prod, 2002).
Active and inactive are the calls of the source. No cut-off for these calls is given here.

Legend:
PtK2 [1] = assay: Effect on actin cytoskeleton in rat kangaroo PtK2 cells assessed as increase in binucleated cells at 1 to 10 uM after 24 hrs by immunofluorescence analysis; format: functional, cell-based; conditions: Potorous tridactylus
How it was run: (§1)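 PtK2 cells were treated 24 h at 37 °C, then stained with FITC-anti-β-actin antibody (clone Ac-15) and DAPI. Cells were viewed under a 40× oil objective. FITC-phalloidin staining was also used.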

Oryctolagus cuniculus [2] = species: Oryctolagus cuniculus; assay: Stimulation of rabbit muscle actin polymerization assessed as light scattering at 10 to 50 uM by fluorimetry; conditions: Muscle tissue
How it was run: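 90° light scattering at 400 nm, 22 °C. Background read for 3 min, then drug in DMSO added, mixed, and followed about 15 min. PIB (2.5 M KCl, 100 mM MgCl2, 50 mM ATP) used as reference inducer.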

PtK2 [3] = assay: Effect on actin cytoskeleton in rat kangaroo PtK2 cells assessed as reorganization and hypernucleation of actin assembly at 0.03 uM after 24 hrs by immunofluorescence analysis; format: functional, cell-based; conditions: Potorous tridactylus; how it was run: as §1
CA46 [4] = assay: Antiproliferative activity against human CA46 cells after 24 hrs; format: functional, cell-based; conditions: CA46, 24 h
How it was run: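 CA46 Burkitt lymphoma cells are a suspension line. They were grown 24 h at 37 °C with drug, and cell number was the read-out. IC50 is the concentration giving 50% growth inhibition.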

PtK2 [5] = assay: Effect on actin cytoskeleton in rat kangaroo PtK2 cells assessed as retracted cytoplasm and spiky appearance at 3 uM after 24 hrs by immunofluorescence analysis; format: functional, cell-based; conditions: Potorous tridactylus; how it was run: as §1
PtK2 [6] = assay: Effect on actin cytoskeleton in rat kangaroo PtK2 cells assessed as increase in binucleated cells at 0.3 to 3 uM after 24 hrs by immunofluorescence analysis; format: functional, cell-based; conditions: Potorous tridactylus; how it was run: as §1
[7] = Antiproliferative activity against rat kangaroo PtK2 cells after 48 hrs; format: cell-based; conditions: Potorous tridactylus, PtK2, 48 h
How it was run: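 PtK2 kidney cells (Potorous tridactylis) are an attached line. They were exposed to drug for 48 h, and cell protein was the read-out of growth. IC50 was taken from the concentration response.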

[8] = Displacement of FITC-phalloidin from rabbit muscle actin polymer after 1 hr by fluorescence analysis; format: tissue-based, Oryctolagus cuniculus, Muscle tissue
How it was run: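 Rabbit muscle actin and FITC-phalloidin were incubated 1 h at 22 °C in monomer buffer with 2 µL PIB per 100 µL. Drugs in DMSO were added for another 1 h at 22 °C, then the mixture was centrifuged and supernatant fluorescence read. EC50 is the concentration giving 50% of the maximal phalloidin-induced increase.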

Staphylococcus aureus = assay: Antimicrobial activity against Staphylococcus aureus ATCC 12600 by standard paper sensitivity disk-agar plate method; format: functional, organism-based
How it was run: (§2)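 Paper disks of 6 mm diameter placed on seeded agar plates; activity assessed by standard disk-agar sensitivity method.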

CA46 [9] = assay: Cell cycle arrest in human CA46 cells assessed as accumulation at G2/M phase at 0.2 uM after 24 hrs using propidium iodide labeling by flow cytometry; format: functional
PtK2 [10] = assay: Effect on actin cytoskeleton in rat kangaroo PtK2 cells assessed as hairy appearance at 10 uM after 24 hrs by immunofluorescence analysis; format: functional, cell-based; conditions: Potorous tridactylus; how it was run: as §1
PtK2 [11] = assay: Effect on actin cytoskeleton in rat kangaroo PtK2 cells assessed as hairy appearance at 3 uM after 24 hrs by immunofluorescence analysis; format: functional, cell-based; conditions: Potorous tridactylus; how it was run: as §1
Oryctolagus cuniculus [12] = species: Oryctolagus cuniculus; assay: Stimulation of rabbit muscle actin polymerization by electron microscopy; conditions: Muscle tissue
How it was run: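 Samples of purified rabbit muscle actin with drug were examined by electron microscopy for filaments, in parallel with K+-induced controls. Low-speed centrifugation (20000g, 30 min, 22 °C) was used to test for bundled polymer.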

Escherichia coli = assay: Antimicrobial activity against Escherichia coli ATCC 1775 by standard paper sensitivity disk-agar plate method; format: functional, organism-based; how it was run: as §2
[13] = Antiproliferative activity against human NCI60 cells; format: functional
PtK2 [14] = assay: Effect on actin cytoskeleton in rat kangaroo PtK2 cells assessed as thickening in microfilament at 0.3 uM after 24 hrs by immunofluorescence analysis relative to untreated control; format: functional, cell-based; conditions: Potorous tridactylus; how it was run: as §1
Pseudomonas aeruginosa = assay: Antimicrobial activity against Pseudomonas aeruginosa ATCC 10145 by standard paper sensitivity disk-agar plate method; format: functional, organism-based; how it was run: as §2
Oryctolagus cuniculus [15] = species: Oryctolagus cuniculus; assay: Displacement of FITC-phalloidin from rabbit muscle actin polymer pretreated prior to FITC-phalloidin addition by fluorescence analysis; conditions: Muscle tissue
[16] = Stimulation of rabbit muscle actin polymerization by centrifugation assay; format: tissue-based, Oryctolagus cuniculus, Muscle tissue
How it was run: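 Purified rabbit muscle actin with drug under nonpolymerizing conditions (no exogenous K+). Polymer was separated by centrifugation and supernatant protein measured. EC50 is the concentration reducing supernatant protein by 50% compared with a drug-free control. Three independent experiments were averaged. Total incubation plus processing time was 2.5 h.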

[17] = system: Salmonella enterica subsp. enterica; assay: Antimicrobial activity against Salmonella choleraesuis subsp. choleraesuis ATCC 14028 by standard paper sensitivity disk-agar plate method; format: functional, organism-based; how it was run: as §2
PtK2 [18] = assay: Effect on actin cytoskeleton in rat kangaroo PtK2 cells assessed as thickening in microfilament at 1.0 uM after 24 hrs by immunofluorescence analysis relative to untreated control; format: functional, cell-based; conditions: Potorous tridactylus; how it was run: as §1
Bacillus subtilis = assay: Antimicrobial activity against Bacillus subtilis ATCC 6051 by standard paper sensitivity disk-agar plate method; format: functional, organism-based
How it was run: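 Paper disk on agar, disk diameter 6 mm.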

CA46 [19] = assay: Ratio of IC50 for rat kangaroo Ptk2 cells to IC50 for human CA46 cells
Candida albicans [20] = assay: Antimicrobial activity against Candida albicans ATCC 14053 at 10 ug/disk by standard paper sensitivity disk-agar plate method; format: functional; conditions: read-out: IZ
How it was run: (§3)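 Agar disk diffusion with paper disks 6 mm in diameter, dose per disk as in line.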

Candida albicans [21] = assay: Antimicrobial activity against Candida albicans ATCC 14053 at 100 ug/disk by standard paper sensitivity disk-agar plate method; format: functional; conditions: read-out: IZ; how it was run: as §3
CA46 [22] = assay: Cell cycle arrest in human CA46 cells assessed as accumulation at G2/M phase at 1.0 uM after 24 hrs using propidium iodide labeling by flow cytometry; format: functional
How it was run: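 CA46 human Burkitt lymphoma cells were treated with the drug for 24 h. Cellular DNA content was then labelled with propidium iodide and measured by flow cytometry. The read-out was the percentage of cells in G2/M phase, compared against an untreated control.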

| SMILES | Activity (PtK2 [1]) | Activity (Oryctolagus cuniculus [2]) | IC50 (CA46 [4]) | Activity (PtK2 [6]) | IC50 [7] | EC50 [8] | Activity (PtK2 [10]) | Activity (PtK2 [11]) | Activity (PtK2 [14]) | EC50 [16] | Activity (PtK2 [18]) | further results |
| --- | --- | --- | --- | --- | --- | --- | --- | --- | --- | --- | --- | --- |
| C/C1=C\[C@H](C)C[C@H](C)OC(=O)C[C@H](c2ccc(O)cc2)NC(=O)[C@@H](Cc2c(Br)[nH]c3ccccc23)N(C)C(=O)[C@H](C)NC(=O)[C@@H](C)C1 [JASPAMIDE] | Active | Active | 0.03 µM | Active | 0.3 µM | 6.5 µM | – | – | – | – | – | Activity (PtK2 [3]): Active; Activity (PtK2 [5]): Active |
| CC(=O)O[C@@H]1c2nc(cs2)C(=O)O[C@@H](CCCC(C)(Cl)Cl)[C@H](C)C(=O)O[C@@H](C(C)(C)O)c2nc(cs2)C(=O)OC1(C)C [HECTOCHLORIN] | Active | Active | 0.02 µM | Active | 0.3 µM | > 60 µM | Active | Active | Active | 20 µM | Active | Activity (Staphylococcus aureus): inactive; Activity (CA46 [9]): 37%; Activity (Oryctolagus cuniculus [12]): inactive; Activity (Escherichia coli): inactive; GI50 [13]: 5.1 µM; Activity (Pseudomonas aeruginosa): inactive; Activity (Oryctolagus cuniculus [15]): inactive; Activity [17]: inactive; Activity (Bacillus subtilis): inactive; Ratio IC50 (CA46 [19]): 10; zone of inhibition at 10 µg/disc (Candida albicans [20]): 11 mm; zone of inhibition at 100 µg/disc (Candida albicans [21]): 16 mm |
| CC(C)[C@@H]1NC(=O)CNC(=O)[C@@H]2CSC(=N2)[C@H](C(C)(C)O)OC(=O)C(C)(C)[C@H](CCCC(C)(Cl)Cl)OC(=O)c2csc1n2 [LYNGBYABELLIN B] | Active | – | 0.1 µM | Active | 1 µM | – | Active | Active | Active | > 50 µM | Active | Activity (CA46 [22]): 28% |
